Measured values reported in ChEMBL document CHEMBL1153241, “2,3,5-Trisubstituted pyridines as selective AKT inhibitors-Part I: Substitution at 2-position of the core pyridine for ROCK1 selectivity” (Bioorg Med Chem Lett, 2010).

How the values were obtained:
[1] = molecular target: T1, RAC-alpha serine/threonine-protein kinase (Homo sapiens, UniProt P31749); assay: Inhibition of full length AKT1
[2] = molecular target: T1, RAC-alpha serine/threonine-protein kinase; assay: Inhibition of AKT1 in human BT474 cells assessed as phosphorylation of GSK3; format: cell-based, BT-474
[3] = molecular target: T1, RAC-alpha serine/threonine-protein kinase; assay: Inhibition of truncated AKT1
Procedure, shortened: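 AKT1 construct truncated to lack the PH domain. IC50 measured with ATP at or below its Km. At least two determinations (n ≥ 2).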

[4] = molecular target: Rho-associated protein kinase 1 (Homo sapiens, UniProt Q13464); assay: Inhibition of ROCK1
[5] = Selectivity ratio of IC50 for ROCK1 to IC50 for AKT1

Chain of Rho-associated protein kinase 1 (Q13464 whole entry): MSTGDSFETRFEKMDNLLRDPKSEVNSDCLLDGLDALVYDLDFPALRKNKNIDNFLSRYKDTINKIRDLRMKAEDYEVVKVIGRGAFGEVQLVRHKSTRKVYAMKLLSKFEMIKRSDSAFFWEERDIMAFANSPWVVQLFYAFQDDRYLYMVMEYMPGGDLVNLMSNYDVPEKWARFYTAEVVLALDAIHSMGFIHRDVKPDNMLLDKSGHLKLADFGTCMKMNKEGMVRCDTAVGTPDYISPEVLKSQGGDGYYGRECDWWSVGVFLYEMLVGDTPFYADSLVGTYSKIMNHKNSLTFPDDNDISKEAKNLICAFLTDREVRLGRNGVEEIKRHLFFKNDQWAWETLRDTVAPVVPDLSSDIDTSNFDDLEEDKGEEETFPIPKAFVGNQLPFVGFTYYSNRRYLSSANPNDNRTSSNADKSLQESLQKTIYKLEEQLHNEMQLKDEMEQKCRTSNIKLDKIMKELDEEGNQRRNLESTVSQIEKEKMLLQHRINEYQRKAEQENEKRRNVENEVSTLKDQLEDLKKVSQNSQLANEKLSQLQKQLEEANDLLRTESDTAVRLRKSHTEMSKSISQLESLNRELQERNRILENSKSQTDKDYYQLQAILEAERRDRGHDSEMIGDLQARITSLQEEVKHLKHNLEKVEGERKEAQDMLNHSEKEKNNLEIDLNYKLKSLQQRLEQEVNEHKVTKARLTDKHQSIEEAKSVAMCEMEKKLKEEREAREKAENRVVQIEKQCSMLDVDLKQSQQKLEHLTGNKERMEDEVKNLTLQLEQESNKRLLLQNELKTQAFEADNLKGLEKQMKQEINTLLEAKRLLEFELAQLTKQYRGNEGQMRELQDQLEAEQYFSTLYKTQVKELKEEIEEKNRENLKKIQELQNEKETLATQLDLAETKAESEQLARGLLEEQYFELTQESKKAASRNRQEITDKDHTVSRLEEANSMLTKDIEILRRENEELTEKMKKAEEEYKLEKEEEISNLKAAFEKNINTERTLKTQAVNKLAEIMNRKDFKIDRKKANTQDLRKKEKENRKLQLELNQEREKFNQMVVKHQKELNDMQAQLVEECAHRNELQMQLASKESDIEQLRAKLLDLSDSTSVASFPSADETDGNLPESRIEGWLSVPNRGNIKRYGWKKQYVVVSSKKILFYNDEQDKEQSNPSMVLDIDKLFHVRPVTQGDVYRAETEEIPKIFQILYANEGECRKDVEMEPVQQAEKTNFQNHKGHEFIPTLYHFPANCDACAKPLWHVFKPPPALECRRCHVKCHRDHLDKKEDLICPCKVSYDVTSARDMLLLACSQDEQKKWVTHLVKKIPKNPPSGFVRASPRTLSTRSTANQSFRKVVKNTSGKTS
T1 sequence (P31749 whole entry): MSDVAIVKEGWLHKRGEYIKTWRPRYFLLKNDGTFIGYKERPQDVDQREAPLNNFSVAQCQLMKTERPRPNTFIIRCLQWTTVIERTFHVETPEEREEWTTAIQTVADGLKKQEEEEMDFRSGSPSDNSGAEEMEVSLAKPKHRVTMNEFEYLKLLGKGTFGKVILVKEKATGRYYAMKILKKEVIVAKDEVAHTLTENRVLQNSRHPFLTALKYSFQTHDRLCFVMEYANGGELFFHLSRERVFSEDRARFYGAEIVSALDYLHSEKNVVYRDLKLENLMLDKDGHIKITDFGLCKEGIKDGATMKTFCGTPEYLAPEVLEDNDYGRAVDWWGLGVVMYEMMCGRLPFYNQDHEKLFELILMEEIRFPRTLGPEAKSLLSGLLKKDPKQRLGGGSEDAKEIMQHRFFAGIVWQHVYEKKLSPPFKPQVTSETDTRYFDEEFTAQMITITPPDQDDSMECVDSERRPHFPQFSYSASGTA

Row | IC50 [1] | IC50 [2] | IC50 [3] | IC50 [4] | Ratio IC50 [5] | Compound
1 | 10 nM | 4300 nM |  |  |  | Cc1n[nH]c2ccc(-c3cc(OC[C@@H](N)Cc4c[nH]c5cccnc45)cnc3-c3ccoc3)cc12
2 | 13 nM | 6800 nM |  |  |  | Cc1n[nH]c2ccc(-c3cc(OC[C@@H](N)Cc4c[nH]c5ccncc45)cnc3-c3ccoc3)cc12
3 |  |  | 10500 nM | > 10000 nM |  | Cc1n[nH]c2ccc(-c3cc(OC[C@@H](N)Cc4ccccc4)cnc3C#CC(C)(C)O)cc12
4 | 1 nM | 260 nM |  |  |  | Cc1n[nH]c2ccc(-c3cc(OC[C@@H](N)Cc4c[nH]c5c(F)cccc45)cnc3-c3ccoc3)cc12
5 | 500 nM |  |  | 1400 nM |  | Cc1n[nH]c2ccc(-c3cc(OC[C@@H](N)Cc4ccccc4)cnc3-c3ccc(O)cc3)cc12
6 | 8 nM | 930 nM |  |  |  | Cc1n[nH]c2ccc(-c3cc(OC[C@@H](N)Cc4c[nH]c5ncccc45)cnc3-c3ccoc3)cc12
7 | 0.8 nM | 220 nM |  |  |  | Cc1n[nH]c2ccc(-c3cc(OC[C@@H](N)Cc4c[nH]c5cc(F)ccc45)cnc3-c3ccoc3)cc12
8 | 1 nM | 360 nM |  |  |  | Cc1n[nH]c2ccc(-c3cc(OC[C@@H](N)Cc4c[nH]c5ccc(F)cc45)cnc3-c3ccoc3)cc12
9 | 50 nM |  |  | > 10000 nM | > 200 | Cc1n[nH]c2ccc(-c3cc(OC[C@@H](N)Cc4ccccc4)cnc3-c3ccccc3)cc12
10 | 0.8 nM | 84 nM |  |  |  | Cc1occc1-c1ncc(OC[C@@H](N)Cc2c[nH]c3ccccc23)cc1-c1ccc2[nH]nc(C)c2c1
11 | 15 nM |  |  | 9500 nM |  | Cc1n[nH]c2ccc(-c3cc(OC[C@@H](N)Cc4ccccc4)cnc3-c3ccccc3O)cc12
12 | 50 nM |  |  | 6000 nM |  | Cc1n[nH]c2ccc(-c3cc(OC[C@@H](N)Cc4ccccc4)cnc3-c3ccsc3)cc12
13 | 10 nM |  |  | 5200 nM |  | Cc1n[nH]c2ccc(-c3cc(OC[C@@H](N)Cc4ccccc4)cnc3-c3ccoc3)cc12
14 | 15 nM |  |  | > 10000 nM |  | Cc1n[nH]c2ccc(-c3cc(OC[C@@H](N)Cc4ccccc4)cnc3-c3ccc[nH]3)cc12
15 | 3 nM |  |  | 7600 nM | > 2000 | Cc1n[nH]c2ccc(-c3cc(OC[C@@H](N)Cc4ccccc4)cnc3-c3cc(Cl)ccc3O)cc12
16 | 100 nM |  |  | > 10000 nM |  | COc1ccccc1-c1ncc(OC[C@@H](N)Cc2ccccc2)cc1-c1ccc2[nH]nc(C)c2c1
17 | 720 nM |  |  | > 10000 nM |  | Cc1n[nH]c2ccc(-c3cc(OC[C@@H](N)Cc4ccccc4)cnc3C#CCCO)cc12
18 |  |  | 10 nM | 9800 nM |  | Cc1n[nH]c2ccc(-c3cc(OC[C@@H](N)Cc4ccccc4)cnc3-c3cc(F)ccc3O)cc12
19 | 63 nM |  |  | > 10000 nM |  | Cc1n[nH]c2ccc(-c3cc(OC[C@@H](N)Cc4ccccc4)cnc3-c3cc(F)cc(F)c3O)cc12
20 | 79 nM |  |  | 2500 nM |  | Cc1n[nH]c2ccc(-c3cc(OC[C@@H](N)Cc4ccccc4)cnc3-c3cccs3)cc12
21 |  |  | 790 nM | 1290 nM |  | Cc1n[nH]c2ccc(-c3cc(OC[C@@H](N)Cc4ccccc4)cnc3-c3ccco3)cc12
22 |  | 500 nM |  |  |  | Cc1n[nH]c2ccc(-c3cc(OC[C@@H](N)Cc4c[nH]c5ccccc45)cnc3-c3ccoc3)cc12
23 | 79 nM |  |  | > 10000 nM |  | Cc1n[nH]c2ccc(-c3cc(OC[C@@H](N)Cc4ccccc4)cnc3-c3cccc(O)c3)cc12
